Laboratory results from ChEMBL document CHEMBL3853298, “Total synthesis and in vitro bioevaluation of clavaminols A, C, H & deacetyl clavaminol H as potential chemotherapeutic and antibiofilm agents” (Eur J Med Chem, 2016).
Values after ≈ are worked out from the molar mass of the structure shown.

Experiments:
Pseudomonas aeruginosa [1] = assay: Antibacterial activity against Pseudomonas aeruginosa MTCC 2453 after 24 hrs by well diffusion method; format: functional; details: MTCC 2453, 24 h
Summary of the method: (§1)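 Bacteria spread (0.1 mL suspension) on Mueller-Hinton agar; 6.0 mm wells loaded with compound over a 250 to 0.48 per-well dose range, methanol as negative control. Incubated 24 h at 37 °C. MIC taken as the lowest concentration still giving an inhibition zone. Duplicates, mean reported.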

Candida albicans [2] = assay: Antifungal activity against Candida albicans MTCC 4748 after 24 hrs by well diffusion method; format: functional; details: MTCC 4748, 24 h
Summary of the method: (§2)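 Candida/Issatchenkia lawns (0.1 mL suspension) on Mueller-Hinton agar; 6.0 mm bored wells receive compound across a 250 to 0.48 per-well dose range, methanol as negative control. Plates kept 24 h at 30 °C. MIC is the lowest concentration producing a visible inhibition zone. Duplicate runs, mean values.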

Candida albicans [3] = assay: Antifungal activity against Candida albicans MTCC 7315 after 24 hrs by well diffusion method; format: functional; details: MTCC 7315, 24 h; summary of the method: as §2
Candida albicans [4] = assay: Antifungal activity against Candida albicans MTCC 3017 after 24 hrs by well diffusion method; format: functional; details: MTCC 3017, 24 h; summary of the method: as §2
[5] = Cytotoxicity against human SKOV3 cells assessed as cell growth inhibition by MTT assay; format: functional, cell-based; details: SK-OV-3
Candida albicans [6] = assay: Fungicidal activity against Candida albicans MTCC 1637 after 24 hrs; format: functional; details: MTCC 1637, 24 h
Summary of the method: (§3)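 Candida grown overnight in Mueller Hinton broth. Compound serially diluted in the same broth from 150 to 0 and inoculated to a final 1.5 × 10^8 CFU/mL (0.5 McFarland), then 24 h at 37 °C. Tube contents plated onto Mueller Hinton agar for 24 h at 37 °C. MFC is the lowest concentration killing the yeast. Duplicates.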

Bacillus subtilis [7] = assay: Antibacterial activity against Bacillus subtilis MTCC 121 after 24 hrs by well diffusion method; format: functional; details: MTCC 121, 24 h; summary of the method: as §1
Pichia sporocuriosa = assay: Antifungal activity against Issatchenkia hanoiensis MTCC 4755 after 24 hrs by well diffusion method; format: functional; details: MTCC 4755, 24 h; summary of the method: as §2
[8] = Antifungal activity against Candida krusei MTCC 3020 after 24 hrs by well diffusion method; format: functional; details: Pichia kudriavzevii; summary of the method: as §2
Candida parapsilosis = assay: Fungicidal activity against Candida parapsilosis MTCC 1744 after 24 hrs; format: functional; details: Lodderomyces parapsilosis, MTCC 1744, 24 h
Summary of the method: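 Broth dilution in Mueller Hinton broth with serial compound concentrations from […]. Overnight Candida cultures added to a final 1.5 × 10^8 CFU/mL (0.5 McFarland). Incubated 24 h at 37 °C, then 10 µL of each tube plated on Mueller Hinton agar for 24 h at 37 °C. MFC taken as the lowest concentration that kills the strain. Run in duplicate.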

Staphylococcus aureus [9] = assay: Antibacterial activity against Staphylococcus aureus MTCC 96 after 24 hrs by well diffusion method; format: functional; details: MTCC 96, 24 h; summary of the method: as §1
Micrococcus luteus [10] = assay: Antibacterial activity against Micrococcus luteus MTCC 2470 after 24 hrs by well diffusion method; format: functional; details: MTCC 2470, 24 h; summary of the method: as §1
Staphylococcus aureus [11] = assay: Bactericidal activity against Staphylococcus aureus MLS16 MTCC 2940 after 24 hrs; format: functional; details: MLS16 MTCC 2940, 24 h
Summary of the method: (§4)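 Broth macrodilution in Mueller Hinton broth, compound serially diluted from 150 down to 0. Overnight bacterial culture added to a final 1.5 × 10^8 CFU/mL (0.5 McFarland), 24 h at 37 °C. Suspension then subcultured onto Mueller Hinton agar for 24 h at 37 °C. MBC is the lowest concentration killing the strain. Duplicates.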

Micrococcus luteus [12] = assay: Bactericidal activity against Micrococcus luteus MTCC 2470 after 24 hrs; format: functional; details: MTCC 2470, 24 h; summary of the method: as §4
Candida albicans [13] = assay: Fungicidal activity against Candida albicans MTCC 4748 after 24 hrs; format: functional; details: MTCC 4748, 24 h; summary of the method: as §3
Escherichia coli = assay: Bactericidal activity against Escherichia coli MTCC 739 after 24 hrs; format: functional; details: MTCC 739, 24 h; summary of the method: as §4
Candida albicans [14] = assay: Antifungal activity against Candida albicans MTCC 3018 after 24 hrs by well diffusion method; format: functional; details: MTCC 3018, 24 h; summary of the method: as §2
Candida albicans [15] = assay: Fungicidal activity against Candida albicans MTCC 3017 after 24 hrs; format: functional; details: MTCC 3017, 24 h; summary of the method: as §3
Raoultella planticola = assay: Bactericidal activity against Klebsiella planticola MTCC 530 after 24 hrs; format: functional; details: MTCC 530, 24 h; summary of the method: as §4
Pseudomonas aeruginosa [16] = assay: Bactericidal activity against Pseudomonas aeruginosa MTCC 2453 after 24 hrs; format: functional; details: MTCC 2453, 24 h; summary of the method: as §4
Candida albicans [17] = assay: Fungicidal activity against Candida albicans MTCC 7315 after 24 hrs; format: functional; details: MTCC 7315, 24 h; summary of the method: as §3
Bacillus subtilis [18] = assay: Bactericidal activity against Bacillus subtilis MTCC 121 after 24 hrs; format: functional; details: MTCC 121, 24 h; summary of the method: as §4
Candida albicans [19] = assay: Fungicidal activity against Candida albicans MTCC 227 after 24 hrs; format: functional; details: MTCC 227, 24 h; summary of the method: as §3
[20] = Antifungal activity against Candida parapsilosis MTCC 1744 after 24 hrs by well diffusion method; format: functional; summary of the method: as §2
Candida albicans [21] = assay: Antifungal activity against Candida albicans MTCC 227 after 24 hrs by well diffusion method; format: functional; details: MTCC 227, 24 h; summary of the method: as §2
Staphylococcus aureus [22] = assay: Bactericidal activity against Staphylococcus aureus MTCC 96 after 24 hrs; format: functional; details: MTCC 96, 24 h; summary of the method: as §4

MIC (Pseudomonas aeruginosa [1]): 7.8 µg/mL (≈ 35.9 µM)
MIC (Candida albicans [2]): 15.6 µg/mL (≈ 71.8 µM)
MIC (Candida albicans [3]): 31.2 µg/mL (≈ 144 µM)
MIC (Candida albicans [4]): 15.6 µg/mL (≈ 71.8 µM)
MIC (Bacillus subtilis [7]): 3.9 µg/mL (≈ 17.9 µM)
MIC (Pichia sporocuriosa): 15.6 µg/mL (≈ 71.8 µM)
MIC [8]: 7.8 µg/mL (≈ 35.9 µM)
MIC (Staphylococcus aureus [9]): 7.8 µg/mL (≈ 35.9 µM)
MIC (Micrococcus luteus [10]): 3.9 µg/mL (≈ 17.9 µM)
MIC (Candida albicans [14]): 15.6 µg/mL (≈ 71.8 µM)
MIC [20]: 31.2 µg/mL (≈ 144 µM)
MIC (Candida albicans [21]): 15.6 µg/mL (≈ 71.8 µM)
SMILES: CCCCCCCCC[C@H](O)[C@H](N)CO
IC50 [5]: 33.6 µM
MFC (Candida albicans [6]): 15.6 µg/mL (≈ 71.8 µM)
MFC (Candida parapsilosis): 62.5 µg/mL (≈ 288 µM)
MBC (Staphylococcus aureus [11]): 7.8 µg/mL (≈ 35.9 µM)
MBC (Micrococcus luteus [12]): 7.8 µg/mL (≈ 35.9 µM)
MFC (Candida albicans [13]): 31.2 µg/mL (≈ 144 µM)
MBC (Escherichia coli): 15.6 µg/mL (≈ 71.8 µM)
MFC (Candida albicans [15]): 31.2 µg/mL (≈ 144 µM)
MBC (Raoultella planticola): 31.2 µg/mL (≈ 144 µM)
MBC (Pseudomonas aeruginosa [16]): 15.6 µg/mL (≈ 71.8 µM)
MFC (Candida albicans [17]): 62.5 µg/mL (≈ 288 µM)
MBC (Bacillus subtilis [18]): 7.8 µg/mL (≈ 35.9 µM)
MFC (Candida albicans [19]): 31.2 µg/mL (≈ 144 µM)
MBC (Staphylococcus aureus [22]): 7.8 µg/mL (≈ 35.9 µM)
